An excerpt weighted towards active compounds, which were near 1.8% of everything screened.
APOBEC3A inh: APOBEC3A ssDNA deaminase inhibitors, primary screen, selectivity assay for APOBEC3G inhibitor project, biochemical, FAM/TAMRA oligo cleavage fluorescence; DNA dC->dU-editing enzyme APOBEC-3A (Homo sapiens), P31941; recombinant A3A, FAM/TAMRA ssDNA deamination fluorescence; inhibition, % at 20 µM; 330,000 compounds, 0.41% hits; AID 493011, 2011;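 active = at least 40% inhibition at 20 µM here, with at most 30% in a related deaminase screen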;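 also: plate controls were A3A with DMSO for no effect and wells lacking A3A enzyme for full effect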
Target sequence (P31941 whole entry, looked up): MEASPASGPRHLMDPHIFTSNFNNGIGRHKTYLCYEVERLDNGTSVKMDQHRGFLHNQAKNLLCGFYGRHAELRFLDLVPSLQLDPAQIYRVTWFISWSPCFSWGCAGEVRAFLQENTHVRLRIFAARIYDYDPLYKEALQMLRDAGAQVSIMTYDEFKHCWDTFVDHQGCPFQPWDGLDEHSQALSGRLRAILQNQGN
TbMetRS inhib: T. brucei MetRS inhibitors, primary screen, biochemical, luminescence; 360,000 compounds, 0.4% hits; inhibition, % at 11.9 µM; methionyl-tRNA synthetase (Trypanosoma brucei brucei); purified T. brucei MetRS, ATP depletion, Kinase-Glo luminescence;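 active = inhibition above a per-plate cutoff of the control wells' mean inhibition plus 3 SD, cut at about 5.5% in these data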;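 also: 0% = DMSO wells median and 100% = median of wells with control inhibitor compound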
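System: purified T. brucei MetRS enzyme / Detection: Kinase-Glo luciferase luminescence reporting remaining unconsumed ATP / Medium: HEPES buffer with MgCl2, KCl, DTT, spermine, BSA, pyrophosphatase / Replication: singlicate, one well per compound / Evaluation: percent inhibition relative to median high and low control wells / Schedule: 2 h aminoacylation at 25 °C after 15 min preincubation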
pCIP destab: p/CIP-EGFP fusion destabilizers, primary screen, fluorescence, F442A cells; AID 1984, 2009; 16 h; Q05BA5; decrease of EGFP signal, % at 10 µM; 290,000 compounds, 0.01% hits;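 active = EGFP signal decrease of at least 30% at 10 µM or well 3 SD below plate mean, unless failing retest; inactive = the rest, including hits failing retest or dose response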
A3G deaminase: APOBEC3G DNA deaminase inhibitors, primary screen, biochemical, fluorescence, single-stranded DNA substrate, uHTS. inhibition, % at 20 µM. 330,000 compounds, 0.28% hits. recombinant A3G, ssDNA deamination FAM/TAMRA fluorescence. DNA dC->dU-editing enzyme APOBEC-3G (Homo sapiens), Q9HC16. AID 493012, 2011;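 active = inhibition of at least 40% at 20 µM, with no more than 30% in the related APOBEC3A deaminase screen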;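 also: plate controls were DMSO wells with A3G for no effect and wells lacking A3G enzyme for full effect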
Target sequence (Q9HC16 whole entry, looked up): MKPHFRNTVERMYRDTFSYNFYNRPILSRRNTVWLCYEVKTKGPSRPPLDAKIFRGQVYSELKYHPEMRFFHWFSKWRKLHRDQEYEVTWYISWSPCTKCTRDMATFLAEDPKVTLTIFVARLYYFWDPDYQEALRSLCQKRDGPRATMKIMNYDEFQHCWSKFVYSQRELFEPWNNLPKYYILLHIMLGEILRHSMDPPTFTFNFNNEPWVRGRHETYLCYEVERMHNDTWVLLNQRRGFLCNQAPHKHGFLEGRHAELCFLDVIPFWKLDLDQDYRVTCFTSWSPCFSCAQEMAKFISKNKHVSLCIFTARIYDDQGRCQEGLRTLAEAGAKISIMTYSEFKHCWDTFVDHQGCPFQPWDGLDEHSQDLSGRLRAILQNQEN
PHOSPHO1 block: PubChem AID 1565. Phosphoethanolamine/phosphocholine phosphatase (Homo sapiens), Q8TCT1. inhibition, % at 13.3 µM. 290,000 compounds, 1.1% hits. recombinant PHOSPHO1, absorbance phosphatase assay; in the data active = inhibition above about 60%
A3A conf: APOBEC3A deaminase inhibitors, retest, confirmation, selectivity assay for APOBEC3G inhibitor project, biochemical, single concentration, fluorescence readout; shares compounds with APOBEC3A inh; recombinant A3A, ssDNA deaminase UDG fluorescence assay; inhibition, % at 20 µM; 1,400 compounds, 63% hits; AID 493151, 2011;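 active = inhibition reaching a set limit, 80% of the first screen's cutoff, at 20 µM in any replicate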;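 also: plate controls were DMSO wells with A3A for no effect and wells lacking A3A enzyme for full effect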
UDG ctr A3A: E. coli UDG inhibitors, confirmation, counter-screen for APOBEC3A inhibitor project, biochemical, single concentration, fluorescence, FAM/TAMRA oligo; shares compounds with APOBEC3A inh; UDG counterscreen, FAM/TAMRA uracil oligo fluorescence; 1,000 tested, under 10 active; inhibition, % at 20 µM; call rule not given here
TbMetRS confirm: T. brucei MetRS inhibitors, confirmation, biochemical, luminescence. shares compounds with TbMetRS inhib. inhibition, % at 11.9 µM. 1,400 compounds, 93% hits. T. brucei MetRS enzyme, luminescence (ATP depletion); in the data active = inhibition above about 7%
Jurkat tox: Jurkat T cell cytotoxicity, cytotoxicity control for T. brucei MetRS inhibitor project, luminescence, high throughput; shares compounds with TbMetRS inhib; Jurkat cells viability, ATP luminescence; inhibition, % at 8.3 µM; 1,400 compounds, 12% hits; in the data active = inhibition above about 15%;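 also: 0% = vehicle and 100% = reference inhibitor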
Tb MetRS inh FP: T. brucei MetRS inhibitors, orthogonal assay for T. brucei MetRS inhibitor project, biochemical, fluorescence polarization. shares compounds with TbMetRS inhib. purified T. brucei MetRS. inhibition, % at 11.9 µM. 1,400 compounds, 44% hits. AID 651607, 2012; in the data active = inhibition above about 17%;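 also: 0% = vehicle wells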
An asterisk follows results filed as active; · = no result shown; ! = not confirmed by another sample.

SMILES	APOBEC3A inh	TbMetRS inhib	pCIP destab	A3G deaminase	PHOSPHO1 block	A3A conf	UDG ctr A3A	others
CSc1ncc(C(=O)O)n1-c1ccc(F)cc1	-3	-1	-12	-3	-3	·	·
Cc1ccc(N(Cc2cc3cccc(C)c3[nH]c2=O)S(=O)(=O)c2ccccc2)c(C)c1	54*	0	-3	22	6	67*	1
CCC(Sc1ccccc1C(=O)O)C(=O)O (stereo not given)	10	-1	-3	4	15	·	·
Cc1cc(/C=C(/C#N)c2nc3ccccc3[nH]2)c(C)n1-c1cc(C(=O)O)cc(C(=O)O)c1	49*	5.8*	0	22	17	41*	-4	TbMetRS confirm=37*;Jurkat tox=-3;Tb MetRS inh FP=12
CC(C)n1nc(CC(=O)O)c2ccccc2c1=O	-2	-1	-12	-6	41	·	·
Cc1cc(/C=N/NC(=O)C(O)(c2ccccc2)c2ccccc2)c(C)n1-c1cccc(C(=O)O)c1	45*	0	-4	23	15	26	·
C[N+]12CCCCC1C(COC(=O)c1ccc3c(c1)OCO3)CCC2 (stereo not given)	58*	1	-10	28	-6	48*	·
O=C1N/C(=C/c2cccn2-c2ccc(F)cc2)C(=O)N1Cc1ccccc1	0	-1	1	-6	23	·	·
CCOc1ccc(NC(=O)CSc2nccn2C)cc1	-2	-1	-2	-6	-1	·	·
O=C1C2C(C(=O)N1/N=C/c1cc([N+](=O)[O-])c(O)cc1O)C1C=CC2C12CC2 (stereo not given)	78*	0	-12	19	8	74*	-2
N#Cc1ccc(NC(=S)Nc2ccccc2)cc1	44*	-1	3	0	13	-7	-4
Fc1ccc(Sc2ccccc2CNC2=NCCN2)cc1	32	2	1	18	-12	·	·
S=C(NCc1ccco1)Nc1cccc(Cl)c1	3	2	-3	1	3	·	·
C[N+]1(CC2COC3(CCCCC3)O2)CCCCC1 (stereo not given)	68*	-1	-12	25	13	74*	-3
Cc1ccc(C(=O)NNC(=O)c2ccccc2)cc1S(=O)(=O)N1CCCCC1	-2	0	·	-5	·	·	·
CCC1CCCCN1CCCNC(=O)Cn1cnc2sc(C)c(S(=O)(=O)N3CC(C)CC(C)C3)c2c1=O (stereo not given)	-2	0	-6	-5	27	·	·
Cc1c(C)n(C(=O)CSc2nc3ccccc3[nH]2)c2ccccc12	19	-2	-4	18	47	·	·
CC(=O)Nc1nnc(SCC(=O)NCCOc2ccccc2)s1	57*	-1	6	26	-12	63*	-2
CCn1c(CNC(=O)COc2ccc(C(C)C)cc2)nnc1SCC(=O)Nc1cc(F)ccc1C	78*	-2	-9	23	-67	77*	10
CC1=CC(C)(C)N(S(=O)(=O)c2ccc(C)cc2)c2ccc(C)cc21	-3	-1	-12	-3	-3	·	·
COc1ccc(C(=O)NCCn2cc(SCC(=O)NCC3CCCO3)c3ccccc32)cc1 (stereo not given)	3	0	-10	-5	58	·	·
CC1=NN2C(=N)/C(=C\c3cc(C)n(Cc4ccccc4)c3C)C(=O)N=C2S1	4	-1	-4	0	24	·	·
Cc1cccc(C)c1NC(=O)C(C)Sc1n[nH]c(-c2ccncc2)n1 (stereo not given)	82*	0	-13	-8	45	-10	1
Cc1ccccc1NC(=O)NC1CCCCC1C (stereo not given)	4	-1	2	2	30	·	·
CCN1C(=NCc2ccco2)N[C@@H](c2cccc(C(F)(F)F)c2)C(C(=O)OC)=C1C	25	1	·	16	·	·	·
SMILES	APOBEC3A inh	TbMetRS inhib	pCIP destab	A3G deaminase	PHOSPHO1 block	A3A conf	UDG ctr A3A	others
CC1CCCN(C(=O)CN2CCC(c3nc4ccc(Cl)cc4[nH]3)CC2)C1 (stereo not given)	-3	4	10	-5	34	·	·
Cc1ccc(/C=C2/SC(=Nc3ccc(F)cc3)NC2=O)s1	51*	3	-15	17	-25	63*	-2
O=C(CCOc1ccccc1)Nc1ccnn1C1CCN(Cc2ccc(CO)o2)CC1	-3	0	-3	-2	33	·	·
CCn1c(C)c2c([n+]1CC)CC(C)(C)CC2=O	59*	0	-2	27	91*	76*	-4
Cc1ccc(/C=N/n2c(-c3cccnc3)n[nH]c2=S)o1	-2	0	-4	39	-100	·	·
CC1CCN(S(=O)(=O)c2ccc(NC(=O)CN3C(=O)NC(C)(c4ccccc4)C3=O)cc2)CC1 (stereo not given)	49*	0	·	4	·	-3	·
N#Cc1c(N)n(C2OC(CO)C(O)C2O)c2ncnc(N)c12 (stereo not given)	·	7.8*	·	·	·	·	·	TbMetRS confirm=30*;Jurkat tox=97*;Tb MetRS inh FP=10
C=C(C)CSc1nc2sc3c(c2c(=O)n1C1CCCCC1)CCN(C)C3	-3	0	-11	0	16	·	·
CCn1cc(/C=C(\NC(=O)c2cc(OC)c(OC)c(OC)c2)C(=O)NCCN2CCOCC2)c2ccccc21	-7	0	-6	-3	29	·	·
Cc1ccc2c(c1)-c1c(ssc1=S)C(C)(C)N2C(=O)CSc1nncn1C	-2	0	8	-6	-21	·	·
CCN1C(=NCc2cc(OC)c(OC)c(OC)c2)N[C@@H](c2ccccc2)C(C(=O)OC)=C1C	45*	0	·	11	·	68*	0
O=C(NCc1ccc2c(c1)OCO2)c1cc(-n2cnnc2)ccc1Cl	57*	0	-4	12	-7	72*	-1
CC1C=CCC2C(=O)N(c3cc(Cl)ccc3O)C(=O)C12 (stereo not given)	-1	0	5	-8	6	·	·
